{"source": "ChEMBL document CHEMBL1938274", "about": "“Discovery of potent and specific CXCR3 antagonists” (Bioorg Med Chem Lett, 2012)", "key": {"Cytochrome P450 3A4": {"target": "Cytochrome P450 3A4 (Homo sapiens, UniProt P08684)", "sequence (P08684 whole entry)": "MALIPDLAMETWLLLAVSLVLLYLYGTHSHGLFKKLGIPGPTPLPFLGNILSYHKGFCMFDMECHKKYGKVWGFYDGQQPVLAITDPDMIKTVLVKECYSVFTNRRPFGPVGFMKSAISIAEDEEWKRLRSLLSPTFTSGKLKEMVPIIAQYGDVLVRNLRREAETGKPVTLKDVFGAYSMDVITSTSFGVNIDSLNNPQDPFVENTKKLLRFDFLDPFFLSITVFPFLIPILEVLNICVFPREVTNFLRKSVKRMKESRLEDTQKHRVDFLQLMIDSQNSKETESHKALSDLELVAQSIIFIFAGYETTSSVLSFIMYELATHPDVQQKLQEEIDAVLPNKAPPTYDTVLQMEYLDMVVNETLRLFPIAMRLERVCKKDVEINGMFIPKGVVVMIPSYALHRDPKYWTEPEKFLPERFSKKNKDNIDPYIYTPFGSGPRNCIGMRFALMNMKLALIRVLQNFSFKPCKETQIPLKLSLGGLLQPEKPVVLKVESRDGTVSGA", "assay": "Time dependent inhibition of CYP3A4", "type": "ADME"}, "[1]": {"target": "T1, C-X-C chemokine receptor type 3 (Homo sapiens, UniProt P49682)", "T1 sequence (P49682 whole entry)": "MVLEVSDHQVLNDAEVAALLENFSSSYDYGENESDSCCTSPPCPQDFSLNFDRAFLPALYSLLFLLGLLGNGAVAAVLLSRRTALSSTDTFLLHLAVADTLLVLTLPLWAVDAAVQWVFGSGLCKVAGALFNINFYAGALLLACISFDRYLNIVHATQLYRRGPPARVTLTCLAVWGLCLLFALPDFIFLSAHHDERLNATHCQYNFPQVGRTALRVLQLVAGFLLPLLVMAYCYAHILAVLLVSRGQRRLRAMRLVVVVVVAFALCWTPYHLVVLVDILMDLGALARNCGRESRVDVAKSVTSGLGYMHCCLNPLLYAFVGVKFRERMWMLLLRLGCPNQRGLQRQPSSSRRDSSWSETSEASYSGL", "assay": "Displacement of [125I]-IP-10 from CXCR3 in presence of 100% human serum"}, "[2]": {"target": "T1, C-X-C chemokine receptor type 3", "assay": "Displacement of [125I]-IP-10 from CXCR3"}, "PBL [3]": {"tested_on": "PBL", "assay": "Toxicity in human PBL assessed as chromosomal aberrations at 7.81 to 1000 ug/mL", "type": "cell-based", "in_short": "(§1)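 Cultured human peripheral blood lymphocytes exposed at 7.81–1000 μg/mL, with and without S9 metabolic activation; chromosomal aberrations scored.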"}, "[4]": {"assay": "Apparent oral bioavailability in cynomolgus monkey at 2 mg/kg", "type": "ADME, organism-based, Macaca fascicularis", "conditions": "in vivo, read-out: Fapp; call rule not given here"}, "[5]": {"assay": "Clearance in cynomolgus monkey at 0.5 mg/kg, iv", "type": "ADME, organism-based, Macaca fascicularis", "set-up": "dose 0.5 mg/kg, route intravenous", "conditions": "in vivo", "in_short": "(§2)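 Single intravenous dose in 10% N,N-dimethylacetamide, 10% ethanol, 30% propylene glycol, 50% water: 1 mg/kg mouse; 0.5 mg/kg rat, beagle dog, cynomolgus monkey. Plasma clearance also given as percent of hepatic blood flow.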"}, "[6]": {"assay": "Apparent oral bioavailability in Beagle dog at 2 mg/kg", "type": "ADME, organism-based, Canis lupus familiaris", "conditions": "in vivo, read-out: Fapp"}, "PBL [7]": {"tested_on": "PBL", "assay": "Toxicity in human PBL assessed as chromosomal aberrations at 7.81 to 1000 ug/mL in the presence of S9", "type": "cell-based", "in_short": "as §1"}, "[8]": {"assay": "Apparent oral bioavailability in mouse at 5 mg/kg", "type": "ADME, organism-based", "conditions": "in vivo, read-out: Fapp"}, "[9]": {"assay": "Clearance in mouse at 1 mg/kg, iv", "type": "ADME, organism-based", "set-up": "dose 1 mg/kg, route intravenous", "conditions": "in vivo", "in_short": "as §2"}, "[10]": {"assay": "Clearance in Beagle dog at 0.5 mg/kg, iv", "type": "ADME, organism-based, Canis lupus familiaris", "set-up": "dose 0.5 mg/kg, route intravenous", "conditions": "in vivo", "in_short": "as §2"}}, "data": [{"compound": "CCOc1ccc(-n2c([C@@H](C)N(CCS(=O)(=O)CC)C(=O)Cc3ccc(F)c(C(F)(F)F)c3)nc3ncccc3c2=O)cc1", "values": [{"measurement": "TDI", "setting": "Cytochrome P450 3A4", "result": "Not Active"}]}, {"compound": "CCOc1ccc(-n2c([C@@H](C)N(Cc3ccc[n+]([O-])c3)C(=O)Cc3ccc(OC(F)(F)F)cc3)nc3ncccc3c2=O)cc1", "values": [{"measurement": "IC50", "setting": "[1]", "result": 14, "unit": "nM"}, {"measurement": "IC50", "setting": "[2]", "result": 7, "unit": "nM"}]}, {"compound": "C[C@H](c1nc2ncccc2c(=O)n1-c1ccc(C#N)cc1)N(CC1CCS(=O)(=O)CC1)C(=O)Cc1ccc(F)c(C(F)(F)F)c1", "values": [{"measurement": "Activity", "setting": "PBL [3]", "result": "Non-toxic"}, {"measurement": "IC50", "setting": "[1]", "result": 12, "unit": "nM"}, {"measurement": "bioavailability", "setting": "[4]", "result": 1, "unit": "%"}, {"measurement": "clearance", "setting": "[5]", "result": 21.7, "unit": "mL/min/kg"}, {"measurement": "bioavailability", "setting": "[6]", "result": 1.6, "unit": "%"}, {"measurement": "IC50", "setting": "[2]", "result": 8, "unit": "nM"}, {"measurement": "Activity", "setting": "PBL [7]", "result": "Non-toxic"}, {"measurement": "bioavailability", "setting": "[8]", "result": 17, "unit": "%"}, {"measurement": "clearance", "setting": "[9]", "result": 8.17, "unit": "mL/min/kg"}, {"measurement": "clearance", "setting": "[10]", "result": 8.33, "unit": "mL/min/kg"}]}, {"compound": "C[C@H](c1nc2ncccc2c(=O)n1-c1ccc(C#N)cc1)N(CCS(C)(=O)=O)C(=O)Cc1ccc(F)c(C(F)(F)F)c1", "values": [{"measurement": "Activity", "setting": "PBL [3]", "result": "Toxic"}, {"measurement": "IC50", "setting": "[1]", "result": 29, "unit": "nM"}, {"measurement": "IC50", "setting": "[2]", "result": 13, "unit": "nM"}, {"measurement": "Activity", "setting": "PBL [7]", "result": "Toxic"}]}, {"compound": "C[C@H](c1nc2ncccc2c(=O)n1-c1ccc(C#N)cc1)N(CC1CCS(=O)(=O)CC1)C(=O)Cc1ccc(C(F)(F)F)c(F)c1", "values": [{"measurement": "Activity", "setting": "PBL [3]", "result": "Toxic"}, {"measurement": "IC50", "setting": "[1]", "result": 15, "unit": "nM"}, {"measurement": "IC50", "setting": "[2]", "result": 7, "unit": "nM"}, {"measurement": "Activity", "setting": "PBL [7]", "result": "Toxic"}]}]}
